Screening results: PubChem BioAssay, several laboratories
Rev-RRE block = disrupts HIV-1 Rev binding to RRE RNA. P05866. Rev peptide-RRE RNA binding, FRET. inhibition, % at 8 µM. hit rate 0.79% among 97,000;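 active = inhibition above the screen-wide mean plus 3 SD, cut at about 35% in these data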;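 note: 0% = median DMSO wells and 100% = median Neomycin B control wells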
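Assay system: labelled RRE RNA duplex and labelled Rev peptide / Medium: HEPES pH 7.5 salt buffer with EDTA / Reagent: labelled Rev peptide / Schedule: 5 + 15 min at 25 °C / Signal: FRET, excitation 480 nm, emission 540 nm donor and 671 nm acceptor / Benchmarks: DMSO and neomycin B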
PLK1 inh = inhibitors of human PLK1 kinase; recombinant PLK1 kinase, TR-FRET peptide phosphorylation; P53350; hit rate 0.53% among 97,000; inhibition, % at 10 µM; AID 619;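 active = inhibition of 50% or more in the single-concentration screen; inactive = inhibition below 50%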;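 note: 0% = DMSO max control and 100% = H-89 dihydrochloride min control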
FAK inh = blocks human focal adhesion kinase activity; biochemical FAK kinase activity assay; inhibition, %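 (tested at 7 µM)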; hit rate 0.84% among 97,000; AID 727; in the data active = inhibition above about 19%;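 note: 0% = DMSO and 100% = reference compound high control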
PLK1 PBD inh = blocks phosphopeptide binding to human Plk1 polo box domain. Plk1 PBD phosphopeptide binding, fluorescence polarization. inhibition, %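 (tested at about 20 µM)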. hit rate 0.13% among 97,000. AID 693; in the data active = inhibition above about 34%, passing the limit was not always enough
PTK2B oligo ant = antagonists of human Pyk2 oligomerization; hit rate 0.83% among 99,000; Q14289; Q293 cells, Pyk2 FERM NanoBiT luminescence; hits give low values; z-score (the deposit names both 25 µM and 10 µM);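 active = Z-score of -3 or lower, scaled per plate to the spread of control and sample wells; inactive = z-score above -3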;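 note: negative z-score means lost luminescence so less FERM oligomerization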
Target sequence (Q14289 whole entry, looked up): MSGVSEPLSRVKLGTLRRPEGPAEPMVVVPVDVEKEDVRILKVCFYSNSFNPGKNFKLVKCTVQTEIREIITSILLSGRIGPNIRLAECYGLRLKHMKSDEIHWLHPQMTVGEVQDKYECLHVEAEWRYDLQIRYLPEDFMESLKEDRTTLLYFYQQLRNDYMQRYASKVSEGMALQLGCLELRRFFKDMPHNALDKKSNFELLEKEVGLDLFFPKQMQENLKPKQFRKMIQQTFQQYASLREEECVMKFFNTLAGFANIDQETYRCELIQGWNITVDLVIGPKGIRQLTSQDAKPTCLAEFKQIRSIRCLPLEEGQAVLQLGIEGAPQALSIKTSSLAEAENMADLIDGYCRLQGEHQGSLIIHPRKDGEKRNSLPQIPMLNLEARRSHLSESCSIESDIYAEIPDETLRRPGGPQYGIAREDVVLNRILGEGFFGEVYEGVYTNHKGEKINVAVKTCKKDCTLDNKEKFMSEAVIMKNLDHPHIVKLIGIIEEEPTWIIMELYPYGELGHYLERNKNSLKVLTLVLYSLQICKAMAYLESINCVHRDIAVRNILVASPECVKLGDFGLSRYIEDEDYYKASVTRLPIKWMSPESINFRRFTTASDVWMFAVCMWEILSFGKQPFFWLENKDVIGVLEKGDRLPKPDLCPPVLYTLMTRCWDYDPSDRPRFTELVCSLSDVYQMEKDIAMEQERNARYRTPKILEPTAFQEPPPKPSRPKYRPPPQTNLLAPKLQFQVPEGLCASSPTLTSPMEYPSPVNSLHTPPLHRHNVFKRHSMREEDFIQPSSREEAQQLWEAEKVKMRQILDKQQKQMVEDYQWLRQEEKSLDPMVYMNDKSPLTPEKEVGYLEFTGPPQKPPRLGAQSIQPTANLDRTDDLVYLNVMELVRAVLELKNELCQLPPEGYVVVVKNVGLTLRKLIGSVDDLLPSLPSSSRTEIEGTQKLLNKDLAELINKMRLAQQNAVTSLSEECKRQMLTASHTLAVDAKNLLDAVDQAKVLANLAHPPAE
Cav3 T inh = inhibitors of human Cav3.2 T-type calcium channel; Cav3.2-expressing cells, Fluo-4 calcium fluorescence FDSS; hits give low values; B-score at 10 µM; hit rate 4% among 100,000;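 active = single-dose well whose peak fluorescence ratio is a statistical outlier from its plate by either plate-standardised score or position-corrected B-score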
Starred values were filed as active, the others as inactive; nt = not tested or not shown; [ ] = another dose, or the depositor's remark. The list is not random: actives were taken first. Their share in the collection is about 5.8%.

SMILES | Rev-RRE block | PLK1 inh | FAK inh | PLK1 PBD inh | PTK2B oligo ant | Cav3 T inh
CCC(C)n1c(=O)c(C(=O)Nc2ccccc2S(N)(=O)=O)c(O)c2ccccc21 (stereo unspecified) | nt | nt | nt | nt | -1.3 | -3.4*
CCOC(=O)c1cc2sccc2n1CC(=O)N1CCCc2ccccc21 | 20 | -4 | 6 | 25 | -2.9 | -3.8*
CCCOc1ccccc1C1NC(=O)NC(C)=C1C(=O)OCc1ccccc1 (stereo unspecified) | 16 | -8 | 1 | 6 | -2.5 | -1.5
CC(=O)N(Cc1ccc2c(c1)OCO2)C1CC(=O)N(CCc2ccccc2)C1=O (stereo unspecified) | 5 | 3 | 2 | -10 | -0.63 | 1
COc1ccc(S(=O)(=O)Nc2ccccc2C(=O)NCc2ccco2)cc1Br | 4 | -5 | 2 | 18 | -0.2 | -3.8*
CCNC(=S)NNC(=O)c1csc2c1CCCC2 | 5 | -9 | -1 | -2 | -0.91 | -0.94
CS(=O)(=O)N(CC(=O)N1CCN(c2ccccc2F)CC1)c1cccc(C(F)(F)F)c1 | 2 | 10 | 1 | 20 | -0.71 | -2.5
COc1cc(NC(=O)c2ccccc2Cl)c(OC)cc1NC(=O)CN1CCOCC1 | 11 | -5 | 2 | -21 | -0.86 | 0.89
CCN1C(=O)c2cccc3c(NC(=O)c4ccc(OC)c(OC)c4)ccc1c23 | 21 | -5 | -7 | -4 | nt | -0.58
CCCC(=O)Nc1ccc2nc(SCC(=O)Nc3ccc(N4CCOCC4)c(Cl)c3)sc2c1 | -3 | -7 | -2 | -5 | -3.5* | -0.031
CC(C)Oc1ccc(/C=N/NC(=O)C2CCCN2S(=O)(=O)c2ccc(Cl)cc2)cc1 (stereo unspecified) | 6 | -12 | 1 | 6 | 0.38 | -4.7*
COc1ccc(CCNC(=O)c2cc(C(C)C)on2)cc1OC | nt | nt | nt | nt | nt | -1.2
COc1cc2cc(/C=C/C(=O)c3ccco3)c(Cl)nc2cc1OC | 79*[fluorescence artefact?] | -27 | 2 | -30 | 0.1 | -1.7
COc1ccccc1NC(=O)c1sc2nc(Cc3ccccc3)cc(C(F)(F)F)c2c1N | 44* | -9 | 3 | 8 | 0.66 | -1.7
CCCCCc1c(C)nc(Nc2nc(C)c3cc(OC)ccc3n2)[nH]c1=O | 0 | -4 | 1 | 2 | 0.17 | -3.8*
O=C(Cn1cnc2c(cnn2-c2ccccc2)c1=O)OCc1ccccc1 | 8 | 50* | -6 | -23 | 0.42 | -1.2
CCOC(=O)c1c(NS(=O)(=O)Cc2ccccc2)sc2c1CCCC2 | -4 | -1 | -5 | 8 | -0.01 | -4.2*
CC(C)(C)C(=O)c1sc2nc(-c3cccs3)cc(C(F)(F)F)c2c1N | 79*[fluorescence artefact?] | -11 | -5 | -22 | 1.1 | -8.3*
Cc1ccc(C)c(C(=O)n2cnnc2N)c1 | 7 | 54* | 3 | 8 | 0.48 | 0.23
CCN(CC(=O)NCc1cccs1)S(=O)(=O)c1ccc(C(C)C)cc1 | 5 | -9 | -6 | -3 | -0.55 | -4*
CCCCn1nnnc1SCC(=O)Nc1ccc(N(C)C)cc1 | -4 | -9 | 3 | -9 | -0.08 | 2.2
O=C(NC1CCN(C(=S)NCc2ccco2)CC1)NC12CC3CC(CC(C3)C1)C2 | -2 | -3 | -3 | 24 | 0.02 | -3.8*
O=C(O)/C=C/C(=O)Nc1ccccc1-c1ccccc1 | 6 | -8 | 3 | 6 | -0.05 | 0.13
CCOC(=O)C1CN(S(=O)(=O)c2ccc(C)cc2)C1 | 6 | -15 | 1 | -8 | -0.21 | -0.55
Nc1cnn(C2CCCO2)c(=O)n1 (stereo unspecified) | 1 | -4 | -6 | -31 | 0.5 | 1.4
SMILES | Rev-RRE block | PLK1 inh | FAK inh | PLK1 PBD inh | PTK2B oligo ant | Cav3 T inh
CC1CN(c2nc3ccccc3nc2C(C#N)C(=O)NCc2ccc3c(c2)OCO3)CC(C)O1 (stereo unspecified) | 10 | -6 | -4 | -19 | 0.13 | -7.9*
COc1ccc(OC)c(C(c2nnnn2C2CCCC2)N2CCN(c3ccc(F)cc3)CC2)c1 (stereo unspecified) | 5 | -8 | -2 | -3 | -3.2* | -9.4*
CCOC(=O)c1cccc(NC(=O)C(NS(=O)(=O)c2ccc3c(c2)CCN3C(C)=O)C(C)C)c1 (stereo unspecified) | nt | nt | nt | nt | 0.81 | 0.49
CCCCC(=O)Nc1c(C)cc(C)cc1Cl | -3 | 2 | 2 | 8 | -0.31 | 1.3
Cc1cc2ncn(S(=O)(=O)N3CCCCC3)c2cc1C | 11 | -10 | 3 | 8 | -1.4 | -1.7
CCNC(=O)C1CC(=O)N(CC)C(=Nc2cc(Cl)c(O)c(Cl)c2)S1 (stereo unspecified) | 5 | -7 | -4 | -9 | -0.3 | -2.3
